Laboratory results: paper PMC10373183 (ACS Omega, 2023)
Entries after “also recorded” stand apart in the source; their conditions may differ.

Assays:
[1] = test system: U937 cells; test: CellTiter-Glo Luminescent cell viability assay; assay type: cell-based, human; conditions: for inhibition at 25 µM / inhibition at 50 µM / inhibition at 100 µM / inhibition at 200 µM / GI50: Homo sapiens; for inhibition at 25 µM / inhibition at 50 µM / inhibition at 100 µM / inhibition at 200 µM: U-937, 72 h, read-out: percent inhibition at various concentrations of compounds (CellTiter-Glo, antiproliferative); for GI50: U-937, read-out: antiproliferative (U937) GI50; for antiproliferative activity (in words) / percent inhibition at various concentrations of compounds (CellTiter-Glo, antiproliferative): U937 cells; for antiproliferative activity (in words): CellTiter-Glo, four concentrations; for percent inhibition at various concentrations of compounds (CellTiter-Glo, antiproliferative): 72 h, Mitomycin C = 100%, DMSO = 0%
In short: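 U937 cells incubated 72 h with test compound at four concentrations; CellTiter-Glo reagent added at equal volume, shaken 2 min to lyse, then held 10 min at room temperature before luminescence read. Viability = RLU test × 100/RLU control, converted to percent inhibition. GI50 fitted from percent inhibition. Mitomycin C positive control; DMSO diluent as negative control.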

[2] = LDH release cytotoxicity assay; assay type: cell-based; conditions: human, U937 cells
In short: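 U937 cells plated and exposed to test compound at several concentrations for 4 h at 37 °C, with Triton X-100 as positive cytotoxicity control. Plates spun 1000 RPM for 5 min. Supernatants mixed with LDH detection reagent for 10 min in the dark at room temperature, then read at OD 490 nm. LC50 fitted from percent activity.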

Compound	GI50 [1]	inhibition at 25 µM [1]	inhibition at 50 µM [1]	inhibition at 100 µM [1]	inhibition at 200 µM [1]	antiproliferative activity (in words) [1]	inhibition at 4 h, 12.5 µM [2]	inhibition at 4 h, 25 µM [2]	inhibition at 4 h, 50 µM [2]	inhibition at 4 h, 100 µM [2]	percent inhibition at various concentrations of compounds (CellTiter-Glo, antiproliferative) ([1]; 25 μM compound)	percent inhibition at various concentrations of compounds (CellTiter-Glo, antiproliferative) ([1]; 50 μM compound)	percent inhibition at various concentrations of compounds (CellTiter-Glo, antiproliferative) ([1]; 100 μM compound)	percent inhibition at various concentrations of compounds (CellTiter-Glo, antiproliferative) ([1]; 200 μM compound)
Cc1n[nH]c(C)c1S(=O)(=O)N[C@H](C)c1cccc2ccccc12 [MR-S1-14, (R)-3,5-Dimethyl-N-(1-(naphthalen-1-yl)ethyl)-1H-pyrazole-4-sulfonamide]	9.4 µM	27.6%	32.9%	68.7%	98.9%	good antiproliferative activity; also recorded: most potent	-2.4%	-4%	-0.9%	-3.1%	–	–	–	–
Cc1n[nH]c(C)c1S(=O)(=O)NCCC1=CCCCC1 [MR-S1-1, N-(2-(Cyclohex-1-en-1-yl)ethyl)-3,5-dimethyl-1H-pyrazole-4-sulfonamide]	1.7 µM	18.6%	34.5%	54.2%	64.2%	moderate anti-proliferative activity	-0.9%	-2.2%	-0.4%	-1.8%	–	–	–	–
Cc1n[nH]c(C)c1S(=O)(=O)NCCc1cccc(Cl)c1 [MR-S1-7, N-(3-Chlorophenethyl)-3,5-dimethyl-1H-pyrazole-4-sulfonamide]	> 200 µM	14.5%	13.4%	24.2%	51.6%	–	-2%	-2.4%	0.9%	-3.1%	–	–	–	–
Cc1n[nH]c(C)c1S(=O)(=O)NCCc1ccc(Cl)cc1 [MR-S1-5, N-(4-Chlorophenethyl)-3,5-dimethyl-1H-pyrazole-4-sulfonamide]	16 µM	48.3%	44.2%	61.5%	78.7%	moderate anti-proliferative activity	-1.8%	-2.2%	-0.2%	-2.7%	–	–	–	–
Cc1nn(C)c(C)c1S(=O)(=O)NCCC1=CCCCC1 [MR-S1-2, N-(2-(Cyclohex-1-en-1-yl)ethyl)-1,3,5-trimethyl-1H-pyrazole-4-sulfonamide]	> 200 µM	24.8%	29.3%	42.2%	58%	–	-1.3%	-3.6%	-3.1%	-5.3%	–	–	–	–
COc1ccc(CCNS(=O)(=O)c2c(C)n[nH]c2C)cc1OC [MR-S1-9, N-(3,4-Dimethoxyphenethyl)-3,5-dimethyl-1H-pyrazole-4-sulfonamide]	> 200 µM	-0.5%	-26.2%	-21.2%	2%	impotent; also recorded: less anti-proliferative activity	-2.7%	2.7%	2.4%	-2.4%	–	–	–	–
Cc1nn(C)c(C)c1S(=O)(=O)N1CCC(c2nc3ccccc3[nH]2)CC1 [MR-S1-18, 2-(1-((1,3,5-Trimethyl-1H-pyrazol-4-yl)sulfonyl)piperidin-4-yl)-1H-benzo[d]imidazole]	92.6 µM	11.7%	36.4%	43.9%	83.4%	good antiproliferative activity	0.2%	-1.8%	0.2%	-0.4%	–	–	–	–
N-(3,4-Bis(methoxy-d3)phenethyl-d6)-3,5-dimethyl-1H-pyrazole-4-sulfonamide [MR-S1-10]	–	–	–	–	–	less anti-proliferative activity	–	–	–	–	–8.1%	–37.5%	–39.0%	–14.5%
CCOCCn1c(C2CCN(S(=O)(=O)c3c(C)n[nH]c3C)CC2)nc2ccccc21 [MR-S1-19, 2-(1-((3,5-Dimethyl-1H-pyrazol-4-yl)sulfonyl)piperidin-4-yl)-1-(2-ethoxyethyl)-1H-benzo[d]imidazole]	> 200 µM	-5%	2.2%	-1.3%	18%	impotent; also recorded: less anti-proliferative activity	-4.9%	-1.3%	-1.8%	-4%	–	–	–	–
CCCOc1ccc(CCNS(=O)(=O)c2c(C)n[nH]c2C)cc1OCCC [MR-S1-12, N-(3,4-Dipropoxyphenethyl)-3,5-dimethyl-1H-pyrazole-4-sulfonamide]	3.3 µM	35.9%	94.9%	100%	99.3%	good antiproliferative activity; also recorded: potent	-2.2%	0.7%	-2.7%	-0.9%	–	–	–	–
Cc1nn(C)c(C)c1S(=O)(=O)N[C@H](C)c1cccc2ccccc12 [MR-S1-15, (R)-1,3,5-Trimethyl-N-(1-(naphthalen-1-yl)ethyl)-1H-pyrazole-4-sulfonamide]	3 µM	19.5%	65.1%	88.5%	101%	good antiproliferative activity; also recorded: most potent	0%	-1.3%	-1.8%	-2.7%	–	–	–	–
Cc1n[nH]c(C)c1S(=O)(=O)NCCc1c[nH]c2ccccc12 [MR-S1-16, N-(2-(1H-Indol-3-yl)ethyl)-3,5-dimethyl-1H-pyrazole-4-sulfonamide]	> 200 µM	14.5%	24.1%	22.5%	55.9%	–	3.8%	-0.9%	-1.6%	-1.8%	–	–	–	–

Continued, in another order:

GI50 [1]	Compound	inhibition at 25 µM [1]	inhibition at 50 µM [1]	inhibition at 100 µM [1]	inhibition at 200 µM [1]	antiproliferative activity (in words) [1]	inhibition at 4 h, 12.5 µM [2]	inhibition at 4 h, 25 µM [2]	inhibition at 4 h, 50 µM [2]	inhibition at 4 h, 100 µM [2]	percent inhibition at various concentrations of compounds (CellTiter-Glo, antiproliferative) ([1]; 25 μM compound)	percent inhibition at various concentrations of compounds (CellTiter-Glo, antiproliferative) ([1]; 50 μM compound)	percent inhibition at various concentrations of compounds (CellTiter-Glo, antiproliferative) ([1]; 100 μM compound)	percent inhibition at various concentrations of compounds (CellTiter-Glo, antiproliferative) ([1]; 200 μM compound)
16 µM	Cc1n[nH]c(C)c1S(=O)(=O)NCCc1ccccc1 [MR-S1-3, 3,5-Dimethyl-N-phenethyl-1H-pyrazole-4-sulfonamide]	12.7%	24.5%	31.8%	74.8%	moderate anti-proliferative activity	-0.9%	-2.4%	-1.3%	-1.3%	–	–	–	–
> 200 µM	Cc1nn(C)c(C)c1S(=O)(=O)NCCc1c[nH]c2ccccc12 [MR-S1-17, N-(2-(1H-Indol-3-yl)ethyl)-1,3,5-trimethyl-1H-pyrazole-4-sulfonamide]	18.6%	12.9%	32.2%	12.9%	impotent; also recorded: less anti-proliferative activity	-0.9%	-2%	-2%	-1.6%	–	–	–	–
> 200 µM	Cc1nn(C)c(C)c1S(=O)(=O)NCCc1ccc(Cl)cc1 [MR-S1-6, N-(4-Chlorophenethyl)-1,3,5-trimethyl-1H-pyrazole-4-sulfonamide]	40.5%	17.9%	28.4%	44.2%	–	3.3%	-1.3%	-2%	-1.6%	–	–	–	–
> 200 µM	Cc1nn(C)c(C)c1S(=O)(=O)NCCc1ccccc1 [MR-S1-4, 1,3,5-Trimethyl-N-phenethyl-1H-pyrazole-4-sulfonamide]	33%	19.2%	37.8%	23.2%	impotent; also recorded: less anti-proliferative activity	-2.9%	-2.2%	-0.9%	-1.8%	–	–	–	–
> 200 µM	Cc1nn(C)c(C)c1S(=O)(=O)NCCc1cccc(Cl)c1 [MR-S1-8, N-(3-Chlorophenethyl)-1,3,5-trimethyl-1H-pyrazole-4-sulfonamide]	25.1%	28.4%	34.6%	47.4%	–	2.9%	-1.3%	1.8%	0.4%	–	–	–	–
